In ChEMBL document CHEMBL4266041, “Hydroxybiphenylamide GroEL/ES Inhibitors Are Potent Antibacterials against Planktonic and Biofilm Forms of Staphylococcus aureus” (J Med Chem, 2018):

Experiments:
HSP60/HSP10 = HSP60/HSP10 (Homo sapiens, UniProt P10809); experiment: Inhibition of human N-terminal octa-His-tagged HSP60 expressed in Escherichia coli Rosetta(DE3) pLysS/human HSP10 expressed in Escherichia coli Rosetta(DE3) assessed as reduction in HSP60/HSP10-mediated denatured MDH refolding after 40 to 60 mins by spectrometric analysis
HSP60/HSP10, sequence (P10809 whole entry): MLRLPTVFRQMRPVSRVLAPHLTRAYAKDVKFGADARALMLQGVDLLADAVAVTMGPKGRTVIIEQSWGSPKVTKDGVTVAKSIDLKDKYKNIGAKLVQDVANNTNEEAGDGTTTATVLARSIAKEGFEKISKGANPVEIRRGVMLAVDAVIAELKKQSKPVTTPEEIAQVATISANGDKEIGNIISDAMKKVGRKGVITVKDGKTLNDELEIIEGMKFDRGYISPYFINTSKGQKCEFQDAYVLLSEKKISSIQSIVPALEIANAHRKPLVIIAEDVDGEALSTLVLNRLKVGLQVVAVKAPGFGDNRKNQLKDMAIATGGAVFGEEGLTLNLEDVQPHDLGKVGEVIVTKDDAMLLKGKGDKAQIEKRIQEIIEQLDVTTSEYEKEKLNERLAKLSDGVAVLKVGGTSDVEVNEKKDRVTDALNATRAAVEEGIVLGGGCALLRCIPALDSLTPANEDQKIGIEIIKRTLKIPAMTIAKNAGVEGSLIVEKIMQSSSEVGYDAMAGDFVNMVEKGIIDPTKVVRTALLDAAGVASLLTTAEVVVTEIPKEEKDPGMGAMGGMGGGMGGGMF
HSP60/HSP10, sequence (P61604 whole entry, further chain): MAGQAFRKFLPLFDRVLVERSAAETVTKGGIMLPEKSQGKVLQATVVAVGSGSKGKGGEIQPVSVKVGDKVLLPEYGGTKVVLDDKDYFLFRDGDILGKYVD
Procedure, shortened: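 Human HSP60/10 refolding of denatured MDH, run the same way as the GroEL/ES-dMDH assay. A binary complex of chaperonin and denatured MDH is formed, and refolding is started with ATP and HSP10. MDH activity is the read-out. DMSO is the negative control. IC50 values from replicate curves are log-averaged after ROUT outlier screening.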

Staphylococcus aureus [1] = experiment: Antibacterial activity against Staphylococcus aureus ATCC 25923 after 6 to 8 hrs by bacterial proliferation assay; format: functional, organism-based
Enterococcus faecium = experiment: Antibacterial activity against Enterococcus faecium ATCC 19434 after 24 hrs by bacterial proliferation assay; format: functional, organism-based; conditions: ATCC 19434, 24 h
[2] = Cytotoxicity against HEK293 cells assessed as reduction in cell viability after 48 hrs by Alamar Blue reporter assay; conditions: human, HEK293 cells
Staphylococcus aureus [3] = experiment: Antibacterial activity against methicillin-resistant Staphylococcus aureus ATCC BAA-44 after 6 to 8 hrs by bacterial proliferation assay; format: functional, organism-based; conditions: Staphylococcus aureus, ATCC BAA-44
E. coli GroEL/ES [4] = target: T1, E. coli GroEL/ES (Escherichia coli, UniProt P0A6F5); experiment: Inhibition of Escherichia coli GroEL expressed in Escherichia coli DH5alpha/Escherichia coli GroES expressed in Escherichia coli BL21 (DE3) assessed as reduction in GroEL/GroES-mediated denatured rhodanese refolding after 45 mins by spectrometric analysis
T1 sequence (P0A6F5 whole entry, looked up): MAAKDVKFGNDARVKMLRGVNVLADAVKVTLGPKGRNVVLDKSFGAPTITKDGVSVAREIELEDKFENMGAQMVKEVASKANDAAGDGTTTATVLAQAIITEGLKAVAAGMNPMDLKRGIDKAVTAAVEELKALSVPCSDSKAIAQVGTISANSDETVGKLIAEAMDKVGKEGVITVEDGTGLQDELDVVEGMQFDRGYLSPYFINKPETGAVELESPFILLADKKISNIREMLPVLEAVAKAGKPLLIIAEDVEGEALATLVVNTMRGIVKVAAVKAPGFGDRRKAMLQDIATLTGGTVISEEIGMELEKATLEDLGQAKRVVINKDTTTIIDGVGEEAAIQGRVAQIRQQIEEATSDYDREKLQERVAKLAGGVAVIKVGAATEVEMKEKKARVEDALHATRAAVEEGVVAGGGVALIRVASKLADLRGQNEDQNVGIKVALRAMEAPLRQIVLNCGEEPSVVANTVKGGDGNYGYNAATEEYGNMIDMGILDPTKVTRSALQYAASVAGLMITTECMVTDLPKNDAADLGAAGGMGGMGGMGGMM
Procedure, shortened: (§1)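 Uses E. coli GroEL/ES with a denatured MDH or rhodanese reporter. GroEL first forms a binary complex with the denatured reporter. Refolding is started by adding ATP and GroES, then reporter enzyme activity is read. DMSO is the negative control. IC50 values from replicate curves are log-averaged after ROUT outlier screening.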

[5] = Inhibition of refolded MDH (unknown origin) preincubated with Escherichia coli GroEL/GroES for 45 mins in absence of compound followed by compound addition and measured for 20 to 35 mins by spectrometric analysis
[6] = Cytotoxicity against human THLE3 cells assessed as reduction in cell viability after 48 hrs by Alamar Blue reporter assay; conditions: THLE3 cells
E. coli GroEL/ES [7] = target: T1, E. coli GroEL/ES; experiment: Inhibition of Escherichia coli GroEL expressed in Escherichia coli DH5alpha/Escherichia coli GroES expressed in Escherichia coli BL21 (DE3) assessed as reduction in GroEL/GroES-mediated denatured MDH refolding after 20 to 40 mins by spectrometric analysis; procedure, shortened: as §1
Acinetobacter baumannii = experiment: Antibacterial activity against Acinetobacter baumannii ATCC 19606 after 24 hrs by bacterial proliferation assay; format: functional, organism-based; conditions: ATCC 19606 = CIP 70.34 = JCM 6841, 24 h
Procedure, shortened: (§2)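 Bacterial growth inhibition in liquid culture. The highest concentration tested was 100 µM. The mean was back-calculated from the average log value. Values above the top concentration were set 0.1 log unit higher.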

Pseudomonas aeruginosa = experiment: Antibacterial activity against Pseudomonas aeruginosa ATCC 10145 after 24 hrs by bacterial proliferation assay; format: functional, organism-based; conditions: ATCC 10145, 24 h; procedure, shortened: as §2
Klebsiella pneumoniae = experiment: Antibacterial activity against Klebsiella pneumoniae ATCC 13883 after 6 to 8 hrs by bacterial proliferation assay; format: functional, organism-based; procedure, shortened: as §2
[8] = target: T2, Thiosulfate sulfurtransferase (Homo sapiens, UniProt Q16762); experiment: Inhibition of refolded rhodanese (unknown origin) preincubated with Escherichia coli GroEL/GroES for 60 mins in absence of compound followed by compound addition by spectrometric analysis
T2 sequence (Q16762 whole entry): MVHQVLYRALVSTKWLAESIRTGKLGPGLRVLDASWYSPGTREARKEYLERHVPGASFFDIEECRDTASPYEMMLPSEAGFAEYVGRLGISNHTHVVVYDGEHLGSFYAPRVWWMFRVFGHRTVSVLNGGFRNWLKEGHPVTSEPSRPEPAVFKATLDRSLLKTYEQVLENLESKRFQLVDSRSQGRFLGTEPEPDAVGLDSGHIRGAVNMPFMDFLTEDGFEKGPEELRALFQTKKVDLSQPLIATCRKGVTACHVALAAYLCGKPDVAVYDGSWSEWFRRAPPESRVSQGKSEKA

Enterobacter cloacae = experiment: Antibacterial activity against Enterobacter cloacae subsp. cloacae ATCC 13047 after 24 hrs by bacterial proliferation assay; format: functional, organism-based; conditions: subsp. cloacae ATCC 13047, 24 h; procedure, shortened: as §2

CCCCCCCCCC(=O)N[C@@H](Cc1c[nH]c2ccccc12)C(=O)NC(CC(N)=O)C(=O)N[C@@H](CC(=O)O)C(=O)N[C@@H]1C(=O)NCC(=O)N[C@@H](CCCN)C(=O)N[C@@H](CC(=O)O)C(=O)N[C@H](C)C(=O)N[C@@H](CC(=O)O)C(=O)NCC(=O)N[C@H](CO)C(=O)N[C@@H]([C@H](C)CC(=O)O)C(=O)N[C@@H](CC(=O)c2ccccc2N)C(=O)O[C@@H]1C (single isomer, unassigned) [DAPTOMYCIN]
IC50 (HSP60/HSP10): > 100 µM | EC50 (Staphylococcus aureus [1]): 0.68 µM | EC50 (Enterococcus faecium): 9.2 µM | CC50 at 48 h [2]: > 100 µM | EC50 (Staphylococcus aureus [3]): 1 µM | IC50 (E. coli GroEL/ES [4]): > 100 µM | IC50 [5]: > 63 µM | CC50 at 48 h [6]: > 100 µM | IC50 (E. coli GroEL/ES [7]): > 100 µM | EC50 (Acinetobacter baumannii): > 100 µM | EC50 (Pseudomonas aeruginosa): > 100 µM | EC50 (Klebsiella pneumoniae): > 100 µM | IC50 [8]: > 100 µM | EC50 (Enterobacter cloacae): > 100 µM
